Source: PubChem
The full list was thinned out, with hits kept by preference.
Redox H2O2 prof: compounds producing H2O2 with reducing agent – biochemical, NIH compound library profiling, artefact control for MLSCN library redox annotation, primary screen; activation, % at 10 µM; hit rate 0.03% among 200,000; AID 878; DTT-dependent redox cycling H2O2, phenol red/HRP absorbance; 100% = 100 µM peroxide control, 0% = buffer;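 active = activation of at least 50% relative to the plate's high and low controls in the primary single-dose screen; inactive = activation below 50%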;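 note: compound incubated with DTT at 0.8 mM final as the reducing agent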
Diaphorase inh: counter-screen for diaphorase-based assays: diaphorase inhibitors and chemical oxidizers; diaphorase resazurin-to-resorufin fluorescence, NADH, 16 min; bacterial (C. kluyveri) enzyme, not human; inhibition, % at 20 µM; AID 1217; hit rate 0.69% among 190,000;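 active = primary screen inhibition at 20 µM above a set limit, cut at about 50% in these data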
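Assay system: diaphorase enzyme from Clostridium kluyveri. Quantity: enzyme working solution with 0.14 U/mL diaphorase. Schedule: reaction incubation of 16 min at room temperature. Technique: resorufin fluorescence, excitation 544 nm, emission 590 nm. Controls: No-NADH positive control and DMSO neutral control.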
PfG6PD inh: PfG6PD (Plasmodium falciparum) enzyme inhibition; PfGluPho enzyme, NADPH resazurin-diaphorase fluorescence; inhibition, % at 20 µM; hit rate 0.78% among 350,000;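 active = inhibition reaching at least a set limit at 20 µM in the primary screen, cut at about 59% in these data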
Diaph act CS: activates diaphorase or chemically reduces, flagging diaphorase assay artifacts; hit rate 0.005% among 190,000; AID 1229; Diaphorase/resazurin coupled assay, resorufin fluorescence, 16 min; stronger effect = higher value; 1 = vehicle wells, 0 = NADH-free wells; activation factor at 20 µM;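 active = diaphorase activity raised at least twofold by the compound at 20 µM; inactive = activation factor below 2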
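Test system: Clostridium kluyveri diaphorase, purified enzyme; input: enzyme 0.07 U/mL final; buffer or medium: 50 mM HEPES pH 7.4 with 4.542 mM MgCl2, 0.005% Tween 20; also added: 0.114 mM NADH and 0.1 mM resazurin, final amounts; schedule: 16 min enzyme reaction, ambient temperature; technique: fluorescence of resorufin, 544 nm excitation, 590 nm emission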
G6PDH counter: counter-screen for G6PDH assay hits: L. mesenteroides G6PDH inhibition; Purified L. mesenteroides G6PDH, diaphorase/resazurin coupled fluorescence, 45 min; inhibition, % at 5 µM; hit rate 0.12% among 200,000; AID 1020
Lmaj promast: inhibitors of Leishmania major promastigote growth; hit rate 9% among 200,000; Leishmania major promastigotes, resazurin fluorescence viability; AID 1063; inhibition, % at 10 µM;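 note: promastigotes grown with compound for 44 hours at 28 °C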
Each line names hits and unclear results; the compound was inactive in the other large screens. Cut-off read from the data, not from the text of the source, unless noted: active = inhibition above about 50%; inactive = the rest.

Fc1ccc(C(OCCN2CCN(CCCc3ccccc3)CC2)c2ccc(F)cc2)cc1	none (no result: Redox H2O2 prof, Diaphorase inh, Diaph act CS, G6PDH counter, Lmaj promast)
Cc1ccsc1C(=O)C1CCCN(Cc2cccn2-c2ccccn2)C1 (centres undefined)	Lmaj promast 61
COc1ccc(C(O)c2ccccc2OP(=O)(N(C)C)N(C)C)cc1 (centres undefined)	Lmaj promast 66
COc1ccc(C2SCC(=O)Nc3c2c(C)nn3C2CCOC(C)(C)C2)cc1 (centres undefined)	none
CCN(C(=O)COC(=O)C(O)(c1ccccc1)c1ccccc1)c1c(N)n(Cc2ccccc2)c(=O)[nH]c1=O	none (no result: Redox H2O2 prof, Diaphorase inh, Diaph act CS, G6PDH counter, Lmaj promast)
COc1ccc(CCNCc2ccccc2F)cc1	none (no result: Redox H2O2 prof, Diaphorase inh, Diaph act CS, G6PDH counter, Lmaj promast)
O=[N+]([O-])c1ccc(C(c2ccc([N+](=O)[O-])cc2)c2ccc([N+](=O)[O-])cc2)cc1	none (no result: Redox H2O2 prof, Diaphorase inh, Diaph act CS, G6PDH counter, Lmaj promast)
O=C(CN1C2CCC1CC(O)(c1cccnc1)C2)Nc1ccc2c(c1)OCO2 (centres undefined)	Lmaj promast 89.9
COC(=O)C(O)(c1ccc(N(C)C(=O)COc2ccccc2)cc1)C(F)(F)F (centres undefined)	none
O=C1NC(=O)N(c2ccccc2)C(=O)/C1=C\c1ccc([N+](=O)[O-])s1	PfG6PD inh 80.9 (no result: Redox H2O2 prof, Diaphorase inh, Diaph act CS, G6PDH counter, Lmaj promast)
COc1cc(C2SCC(=O)Nc3c2c(C)nn3-c2ccccc2)cc(OC)c1OC (centres undefined)	Lmaj promast 91
CCC(C)n1c(O)c(C=NCCN2CCOCC2)c(=O)[nH]c1=S (centres undefined)	none (no result: Redox H2O2 prof, Diaphorase inh, Diaph act CS, G6PDH counter, Lmaj promast)
CCc1ccccc1N1C(=O)NC(=O)/C(=C\c2cc(C)n(C)c2C)C1=O	Lmaj promast 54
NCCNc1ccc([N+](=O)[O-])c2cccnc12	none
Cc1ccc(CN2C3CCCC2CC(NC(=S)NCc2ccccc2)C3)cc1 (centres undefined)	Lmaj promast 92
COc1ccc(C(O)c2cc(OC)ccc2OP(=O)(N(C)C)N(C)C)cc1 (centres undefined)	none
CCOC(=O)C1CCN(/C=C2\C(=O)NC(=S)N(CC)C2=O)CC1	Lmaj promast 76
O=C(CN1C(=O)CN=C(c2ccccc2Cl)c2cc(Cl)ccc21)NCc1ccco1	Lmaj promast 97
COc1ccc2[nH]cc(CCN(C)C)c2c1	none
OC(CNC1CCCCCCC1)c1ccccc1 (centres undefined)	none (no result: PfG6PD inh)
CCOc1ccc(N2C(=O)/C(=C/c3ccco3)C(=O)NC2=S)cc1	none (no result: Redox H2O2 prof, Diaphorase inh, Diaph act CS, G6PDH counter, Lmaj promast)
c1cc(CNCCc2ccc3c(c2)OCO3)ccn1	none (no result: Redox H2O2 prof, Diaphorase inh, Diaph act CS, G6PDH counter, Lmaj promast)
N#CSCC(=O)N1c2ccccc2CCc2ccccc21	Lmaj promast 96
CCCCCCn1c(O)c(C=NC2CCN(Cc3ccccc3)CC2)c(=O)[nH]c1=O	Lmaj promast 54
COC(=O)C1=C(c2ccc(F)cc2OCc2ccccc2)C[C@@H]2CC[C@H]1N2C(=O)N1CCC(O)CC1	none (no result: Redox H2O2 prof, Diaphorase inh, Diaph act CS, G6PDH counter, Lmaj promast)
Cn1cc(C(=O)OCC(=O)NC2CCCCC2)c2ccccc21	none (no result: Redox H2O2 prof, Diaphorase inh, Diaph act CS, G6PDH counter, Lmaj promast)
Cn1cnc([N+](=O)[O-])c1Sc1ccc([N+](=O)[O-])cc1	Lmaj promast 84
CCCCCc1nc2ccccc2c(=O)n1-c1ccccc1[N+](=O)[O-]	Lmaj promast 51
O=c1[nH]c(=S)n(C2CC2)c(O)c1/C=N/Nc1ccccc1	Lmaj promast 89
CCc1cc(=O)oc2c(C)c(OCC(=O)N3C[C@H]4C[C@@H](C3)c3cccc(=O)n3C4)ccc12	none (no result: Redox H2O2 prof, Diaphorase inh, Diaph act CS, G6PDH counter, Lmaj promast)
CCC1([N+](=O)[O-])COP(N)(=O)OC1 (centres undefined)	none (no result: Redox H2O2 prof, Diaphorase inh, Diaph act CS, G6PDH counter, Lmaj promast)
CCOC(=O)C1CCN(/C=C2/C(=O)NC(=O)N(c3cccc(C)c3C)C2=O)CC1	Lmaj promast 54
Cc1cccc(OCC(=O)N2CCN(Cc3ccc4c(c3)OCO4)CC2)c1	Lmaj promast 83.0
CCC(C)n1c(O)c(/C=N/Nc2ccccc2)c(=O)[nH]c1=S (centres undefined)	Lmaj promast 81
O=[N+]([O-])c1ccc(NCCCN2CCOCC2)c2ncccc12	Lmaj promast 86.9
COc1cc2c(cc1OC)-c1c(OC)c(OC)c(OC)c3ccnc(c13)C2=O	Diaphorase inh 54.6, Lmaj promast 77.7
